# Results reported in ChEMBL document CHEMBL1629485, “Lead identification of conformationally restricted β-lactam type combretastatin analogues: synthesis, antiproliferative activity and tubulin targeting effects” (Eur J Med Chem, 2010).
# Experiments:
# Format in all cases: functional
# [1] = system: MDA-MB-231; assay: Cell cycle arrest in estrogen receptor deficient human MDA-MB-231 cells assessed as accumulation at G1 phase at 10 nM after 24 hrs using propidium iodide staining by flow cytometry relative to control
# In short: (§1)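 MDA-MB-231 cells in DMEM with 10% FBS and 2 mM L-glutamine, seeded at 18 × 10⁴ cells/mL. Exposed to test agent at the stated final concentration, or to 1% (v/v) ethanol vehicle, for 24, 48 or 72 h. Harvested by scraping and centrifugation, then RNase A treatment and propidium iodide DNA staining for at least 30 min at 37 °C. 10,000 cells per sample read at 488 nm by flow cytometry; mean ± SD of three experiments.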
# [2] = system: MDA-MB-231; assay: Cell cycle arrest in estrogen receptor deficient human MDA-MB-231 cells assessed as appearance of polyploidy at 10 uM after 72 hrs using propidium iodide staining by flow cytometry relative to control
# In short: (§2)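 MDA-MB-231 cells seeded at 18 × 10⁴ cells/mL and exposed to 1% (v/v) ethanol vehicle or compound at final concentrations (10 nM, 100 nM, 10 µM at all times; 1 µM also at 24 and 72 h). Cells harvested after 24, 48 or 72 h and treated with RNase A and propidium iodide for at least 30 min at 37 °C. 10,000 cells read at 488 nm by flow cytometry. Percent cells per phase reported, including polyploid; mean ± SD of three experiments.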
# [3] = system: MDA-MB-231; assay: Cell cycle arrest in estrogen receptor deficient human MDA-MB-231 cells assessed as accumulation at G2/M phase at 10 uM after 48 hrs using propidium iodide staining by flow cytometry relative to control; in short: as §1
# [4] = system: MDA-MB-231; assay: Cell cycle arrest in estrogen receptor deficient human MDA-MB-231 cells assessed as appearance of polyploidy at 100 nM after 48 hrs using propidium iodide staining by flow cytometry relative to control; in short: as §2
# [5] = system: MDA-MB-231; assay: Cell cycle arrest in estrogen receptor deficient human MDA-MB-231 cells assessed as accumulation at G1 phase at 1 uM after 72 hrs using propidium iodide staining by flow cytometry relative to control; in short: as §1
# [6] = system: MDA-MB-231; assay: Cell cycle arrest in estrogen receptor deficient human MDA-MB-231 cells assessed as accumulation at G2/M phase at 10 nM after 24 hrs using propidium iodide staining by flow cytometry relative to control; in short: as §1
# [7] = system: MDA-MB-231; assay: Cell cycle arrest in estrogen receptor deficient human MDA-MB-231 cells assessed as accumulation at G1 phase at 10 uM after 24 hrs using propidium iodide staining by flow cytometry relative to control; in short: as §1
# [8] = system: MDA-MB-231; assay: Cell cycle arrest in estrogen receptor deficient human MDA-MB-231 cells assessed as accumulation at G2/M phase at 100 nM after 48 hrs using propidium iodide staining by flow cytometry relative to control; in short: as §1
# [9] = system: MDA-MB-231; assay: Cell cycle arrest in estrogen receptor deficient human MDA-MB-231 cells assessed as accumulation at G2/M phase at 10 nM after 48 hrs using propidium iodide staining by flow cytometry relative to control; in short: as §1
# [10] = system: MDA-MB-231; assay: Cell cycle arrest in estrogen receptor deficient human MDA-MB-231 cells assessed as accumulation at sub-G1 phase at 10 nM after 48 hrs using propidium iodide staining by flow cytometry relative to control; in short: as §1
# [11] = system: MDA-MB-231; assay: Cell cycle arrest in estrogen receptor deficient human MDA-MB-231 cells assessed as appearance of polyploidy at 10 nM after 24 hrs using propidium iodide staining by flow cytometry relative to control; in short: as §1
# [12] = system: MDA-MB-231; assay: Cell cycle arrest in estrogen receptor deficient human MDA-MB-231 cells assessed as accumulation at S phase at 10 uM after 72 hrs using propidium iodide staining by flow cytometry relative to control; in short: as §1
# [13] = system: MDA-MB-231; assay: Cell cycle arrest in estrogen receptor deficient human MDA-MB-231 cells assessed as accumulation at S phase at 10 uM after 48 hrs using propidium iodide staining by flow cytometry relative to control; in short: as §1
# [14] = system: MDA-MB-231; assay: Cell cycle arrest in estrogen receptor deficient human MDA-MB-231 cells assessed as appearance of polyploidy at 10 nM after 48 hrs using propidium iodide staining by flow cytometry relative to control; in short: as §1
# [15] = system: MDA-MB-231; assay: Cell cycle arrest in estrogen receptor deficient human MDA-MB-231 cells assessed as appearance of polyploidy at 1 uM after 72 hrs using propidium iodide staining by flow cytometry relative to control; in short: as §1
# [16] = system: MDA-MB-231; assay: Cell cycle arrest in estrogen receptor deficient human MDA-MB-231 cells assessed as appearance of polyploidy at 1 uM after 24 hrs using propidium iodide staining by flow cytometry relative to control; in short: as §1
# [17] = system: MDA-MB-231; assay: Cell cycle arrest in estrogen receptor deficient human MDA-MB-231 cells assessed as accumulation at G2/M phase at 1 uM after 72 hrs using propidium iodide staining by flow cytometry relative to control; in short: as §1
# [18] = system: MDA-MB-231; assay: Cell cycle arrest in estrogen receptor deficient human MDA-MB-231 cells assessed as accumulation at sub-G1 phase at 10 uM after 72 hrs using propidium iodide staining by flow cytometry relative to control; in short: as §1
# [19] = system: MDA-MB-231; assay: Cell cycle arrest in estrogen receptor deficient human MDA-MB-231 cells assessed as accumulation at sub-G1 phase at 1 uM after 24 hrs using propidium iodide staining by flow cytometry relative to control; in short: as §1
# [20] = system: MDA-MB-231; assay: Cell cycle arrest in estrogen receptor deficient human MDA-MB-231 cells assessed as accumulation at S phase at 100 nM after 48 hrs using propidium iodide staining by flow cytometry relative to control; in short: as §1
# [21] = system: MDA-MB-231; assay: Cell cycle arrest in estrogen receptor deficient human MDA-MB-231 cells assessed as accumulation at sub-G1 phase at 10 nM after 24 hrs using propidium iodide staining by flow cytometry relative to control; in short: as §1
# [22] = system: MDA-MB-231; assay: Cell cycle arrest in estrogen receptor deficient human MDA-MB-231 cells assessed as accumulation at sub-G1 phase at 100 nM after 72 hrs using propidium iodide staining by flow cytometry relative to control; in short: as §1
# [23] = system: MDA-MB-231; assay: Cell cycle arrest in estrogen receptor deficient human MDA-MB-231 cells assessed as accumulation at S phase at 100 nM after 72 hrs using propidium iodide staining by flow cytometry relative to control; in short: as §1
# [24] = system: MDA-MB-231; assay: Cell cycle arrest in estrogen receptor deficient human MDA-MB-231 cells assessed as accumulation at sub-G1 phase at 100 nM after 24 hrs using propidium iodide staining by flow cytometry relative to control; in short: as §1
# [25] = system: MDA-MB-231; assay: Cell cycle arrest in estrogen receptor deficient human MDA-MB-231 cells assessed as accumulation at S phase at 100 nM after 24 hrs using propidium iodide staining by flow cytometry relative to control; in short: as §1
# [26] = system: MDA-MB-231; assay: Cell cycle arrest in estrogen receptor deficient human MDA-MB-231 cells assessed as accumulation at G2/M phase at 100 nM after 72 hrs using propidium iodide staining by flow cytometry relative to control; in short: as §1
# [27] = system: MDA-MB-231; assay: Cell cycle arrest in estrogen receptor deficient human MDA-MB-231 cells assessed as appearance of polyploidy at 100 nM after 24 hrs using propidium iodide staining by flow cytometry relative to control; in short: as §2
# [28] = system: MDA-MB-231; assay: Cytotoxicity against estrogen receptor deficient human MDA-MB-231 cells assessed as LDH release at 10 uM
# In short: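 After compound treatment, LDH was measured with a commercial LDH kit. Result is % cell lysis at 10 μM compound.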
# [29] = system: MDA-MB-231; assay: Cell cycle arrest in estrogen receptor deficient human MDA-MB-231 cells assessed as accumulation at sub-G1 phase at 10 uM after 24 hrs using propidium iodide staining by flow cytometry relative to control; in short: as §1
compound,measurement,setting,value
COc1ccc(C2CC(=O)N2c2cc(OC)c(OC)c(OC)c2)cc1O (centres undefined),Activity,[1],48.33%
same,Activity,[2],3.38%
same,Activity,[3],27.25%
same,Activity,[4],4.61%
same,Activity,[5],14.29%
same,Activity,[6],25.61%
same,Activity,[7],29.3%
same,Activity,[8],36.42%
same,Activity,[9],23.71%
same,Activity,[10],11.57%
same,Activity,[11],2.84%
same,Activity,[12],9.66%
same,Activity,[13],4.47%
same,Activity,[14],6.1%
same,Activity,[15],5.97%
same,Activity,[16],4.31%
same,Activity,[17],21.24%
same,Activity,[18],46.49%
same,Activity,[19],7.08%
same,Activity,[20],8.9%
same,Activity,[21],3.72%
same,Activity,[22],63.1%
same,Activity,[23],5.34%
same,Activity,[24],4.88%
same,Activity,[25],6.05%
same,Activity,[26],12.62%
same,Activity,[27],4.87%
same,Activity,[28],16%
same,Activity,[29],3.18%
